Test [1] deals with Splenocyte. Briefly: In vivo inhibition of BCR signaling in female […] mouse assessed as CD69 expression at 2.9 mg/kg, po administered and measured after stimulation with anti-IgM for 18 h by flow cytometry analysis. The test is classed as functional, organism-based. In a few lines:
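Female C57BL/6 mice (5/group/dose) were gavaged orally with vehicle or drug at 0.1–30 mg/kg, and spleens were harvested after 3 h. Splenocytes were stimulated with anti-IgM at 10μg/mL for 18 h at 37°C in 5% CO2, then Fc-blocked and stained for CD19 and CD69, with 7-AAD marking dead cells. CD69 on CD19+ B-cells was read by flow cytometry, acquiring >5,000 gated CD19+ cells.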

Test [2] is described as follows: In vivo inhibition of BCR signaling in female […] mouse assessed as B-cell function at 25 mg/kg, po administered for 24 hrs and measured after stimulation with anti-IgM for 18 h by flow cytometry analysis relative to control. Further details: scale not given: the % may be the effect or the level left. The test is classed as functional, Splenocyte. In a few lines: (§1)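 Female C57BL/6 mice (5/group) received vehicle or 25 mg/kg drug by oral gavage at time zero, with spleens taken at time points from 3 to 24 h. Splenocytes were stimulated ex vivo with goat anti-mouse IgM at 10μg/mL for 18 h at 37°C in 5% CO2, then Fc-blocked and stained for CD19 plus CD69, CD86 or phospho-S6(S235/236), with 7-AAD to exclude dead cells. Read-out was flow cytometry on >5,000 gated CD19+ cells, compared with vehicle.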

Test [3] relates to Splenocyte. Briefly: In vivo inhibition of BCR signaling in female […] mouse assessed as change in CD86 expression at 25 mg/kg, po administered and measured after stimulation with anti-IgM for 18 h by flow cytometry analysis. The test is classed as functional, organism-based. In short, it runs like this:
as §1

In test [4] the test system is Splenocyte. Briefly: In vivo inhibition of BCR signaling in female […] mouse assessed as change in phospho-S6 expression at 25 mg/kg, po administered and measured after stimulation with anti-IgM for 18 h by flow cytometry analysis. It counts as functional, organism-based. In short, it runs like this: as §1

Structures are written as SMILES. Activity calls are given as the source filed them. The calls are words filed in the database; no cut-off is given here.

As to `C=CC(=O)N1CCC[C@@H](n2nc(-c3ccc(Oc4ccccc4)cc3)c3c(N)ncnc32)C1` [IBRUTINIB], the outcome in test [1], in test [3] and in test [4] was Active. For the same compound, in test [2], the Activity is about 70%.

For the origin of these results see ChEMBL document CHEMBL5678815 (Clin Cancer Res, 2017).
